High-throughput results deposited in PubChem by several laboratories.
Rows were chosen to be rich in hits. Some 1.5% of all compounds tested hit in one or more screens of this group.
697 NFkB inh – inhibitors of PMA/ionomycin-induced NF-kB reporter, 697 cells, primary screen, B-cell NF-kB inhibitor project, cell-based, luminescence, uHTS; inhibition, % at 4 µM; 697 B-cell NF-kB luciferase reporter, 16 h; AID 435022, 2010; 330,000 compounds, 0.33% hits; in the data active means inhibition above about 35%
NR2E3 ag-1 – inhibitors of NR2E3-RetCOR corepressor binding, primary screen, NR2E3 agonist project, biochemical, TR-FRET, GST-NR2E3, biotin-RetCOR; 1536-well; inhibition of corepressor binding, % at 4.78 µM; 320,000 compounds, 0.12% hits; AID 2300, 2010;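 active means percent inhibition above the cutoff of mean plus 3 SD of all tested compounds, set per screening campaign, cut at about 20% in these data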;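 further: 0% = DMSO wells and 100% = biotin wells as full block of FRET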
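System: GST-tagged NR2E3 plus biotinylated RetCOR corepressor; Buffer or medium: pH 7.5 Tris-based buffer; Probe or stimulus: RetCOR corepressor, biotinylated, 7 nM; Doses: compound at 4.8 µM, single dose; Schedule: 5 h incubation at 4 °C; Technique: time-resolved FRET; Evaluation: percent inhibition of TR-FRET ratio; Replication: one well per compound, singlicate testing.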
NR2E3 ag-2 – NR2E3 agonists in two-hybrid cells, primary screen, cell-based, luminescence, CHO-S, Gal4-NCOR/VP16-NR2E3; Photoreceptor-specific nuclear receptor (Homo sapiens), Q9Y5X4; luciferase; inhibition of corepressor binding, % at 3.98 µM; 360,000 compounds, 0.35% hits;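 active means inhibition above the mean of all tested compounds plus 3 SD, cut at about 70% in these data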;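 further: 0% = DMSO with NR2E3 transfected cells and 100% = cells lacking NR2E3 construct; higher means lower luciferase signal from less NR2E3 corepressor binding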
GalR3 antag – GalR3 antagonists in HEK293 cells, primary screen, cell-based, fluorescence readout; Galanin receptor type 3 (Homo sapiens), O60755; HEK293 GalR3-CNG cAMP membrane potential fluorescence; galR3 body fused to GalR1 C-terminus; inhibition, % at 3 µM; 360,000 compounds, 0.44% hits; AID 651719, 2012;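 active means inhibition above the screen-wide average plus 3 SD, cut at about 13% in these data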;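 further: forskolin and galanin both at EC90 stimulate the cells; cAMP rise reported by CNG channel membrane potential dye signal; 0% = forskolin plus galanin with DMSO and 100% = forskolin alone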
Target sequence (O60755 1-299 limits assumed): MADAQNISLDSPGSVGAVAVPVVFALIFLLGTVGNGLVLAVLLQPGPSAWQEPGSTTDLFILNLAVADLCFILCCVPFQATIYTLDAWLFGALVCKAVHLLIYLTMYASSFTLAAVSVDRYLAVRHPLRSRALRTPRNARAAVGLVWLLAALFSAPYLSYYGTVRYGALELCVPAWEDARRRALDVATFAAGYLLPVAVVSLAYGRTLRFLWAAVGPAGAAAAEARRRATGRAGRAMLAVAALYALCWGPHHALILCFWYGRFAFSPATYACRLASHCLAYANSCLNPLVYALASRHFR
GASC-1 inh – inhibitors of GASC-1 histone demethylase, primary screen, biochemical, fluorescence, DELFIA europium; GST-JMJD2C(1-420) H3K9me3 demethylation; inhibition, % at 2.35 µM; 330,000 compounds, 0.069% hits; AID 2099, 2009;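 active means more than half of a compound's replicate wells show inhibition beyond 50%, single wells judged on their own value; inconclusive means some, but no more than half, of replicates pass 50% inhibition; inactive means no replicate passes 50% inhibition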;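 further: signal counts dimethyl H3K9 product captured on neutravidin plate; 0% = median of DMSO wells and 100% = 0.3 times that DMSO median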
Target sequence (Q9H3R0 1-420 limits assumed): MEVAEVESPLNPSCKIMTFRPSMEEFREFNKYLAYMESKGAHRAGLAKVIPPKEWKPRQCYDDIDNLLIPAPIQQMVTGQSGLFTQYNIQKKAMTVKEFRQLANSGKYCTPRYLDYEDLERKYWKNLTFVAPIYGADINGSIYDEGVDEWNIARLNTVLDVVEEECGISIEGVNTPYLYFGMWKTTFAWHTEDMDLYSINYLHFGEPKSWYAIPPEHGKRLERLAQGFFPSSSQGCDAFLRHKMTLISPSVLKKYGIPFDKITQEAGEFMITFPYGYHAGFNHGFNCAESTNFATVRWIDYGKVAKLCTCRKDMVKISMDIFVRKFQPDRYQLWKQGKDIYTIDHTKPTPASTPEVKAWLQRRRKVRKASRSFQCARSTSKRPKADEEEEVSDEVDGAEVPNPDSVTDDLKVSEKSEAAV
Jurkat NFkB inh – inhibitors of induced NF-kB luciferase reporter, primary screen, TCR NF-kB activation inhibitor project, cell-based, luminescence, uHTS; Jurkat, PMA/ionomycin-induced NF-kB luciferase reporter; inhibition, % at 4 µM; 330,000 compounds, 0.53% hits; AID 435003, 2010; in the data active means inhibition above about 50%
NR2E3 ag conf – NR2E3 agonist confirmation in cells, cell-based, luminescence, CHO-S two-hybrid. 2,300 compounds, 51% hits. shares compounds with NR2E3 ag-2. inhibition, % at 3.98 µM. CHO-S mammalian two-hybrid NR2E3-NCOR, luciferase luminescence;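 active means average inhibition above a cutoff equal to the mean inhibition of all tested compounds plus one SD, cut at about 70% in these data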;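 further: 0% = DMSO in NR2E3 cells and 100% = DMSO in cells lacking NR2E3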
GAL4-VP16 luc – GAL4-VP16 reporter modulators, confirmation, counter-screen for NR2E3 agonist project, cell-based, luminescence, CHO-S, high throughput; shares compounds with NR2E3 ag-2; CHO-S GAL4-VP16 luciferase reporter; inhibition, % at 3.98 µM; 2,300 compounds, 29% hits; AID 624379, 2012;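 active means mean inhibition above a cutoff equal to the average over all tested compounds plus one standard deviation, cut at about 70% in these data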;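 further: luciferase from a UAS reporter driven by GAL4-VP16 transactivation; 0% = DMSO with VP16-transfected cells and 100% = DMSO with cells lacking VP16; higher means less reporter light so more repression of VP16 activity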
* hit, by the source's call; i = inactive; ? = inconclusive; nt = no result shown.

SMILES | 697 NFkB inh | NR2E3 ag-1 | NR2E3 ag-2 | GalR3 antag | GASC-1 inh | Jurkat NFkB inh | NR2E3 ag conf | GAL4-VP16 luc
C#CCN(Cc1ccco1)C(=O)c1ccc(OC2CCN(Cc3ccccn3)CC2)cc1 | -16.0 | 0.9 | -5.0 | -0.1 | -5.6 | 15.8 | nt | nt
CCCC[C@@H]1C=C(C(=O)O)[C@H](c2ccc(Cl)c(Cl)c2)N1S(=O)(=O)c1ccc(C)cc1 | -12.1 | nt | 85.4* | -4.0 | 19.0 | 6.1 | 33.0 | 36.6
Cc1ccccc1COC(=O)c1cc([N+](=O)[O-])ccc1N1CCOCC1 | 0.7 | 0.7 | -3.1 | 1.7 | 15.5 | 34.9 | nt | nt
CN(C)c1cccc2c(S(=O)(=O)NC(=O)[C@H]3O[C@@H](n4ccc(=O)[nH]c4=O)[C@H](O)[C@@H]3O)cccc12 | nt | nt | nt | -5.3 | nt | nt | nt | nt
COc1ccc(/C(N)=N/O)c(OC)c1 | 6.6 | 0.8 | 8.8 | -6.3 | -3.5 | 2.3 | nt | nt
CS(=O)(=O)c1ccccc1C(=O)N1CCN(S(=O)(=O)c2ccc(C3CCCCC3)cc2)CC1 | 2.2 | nt | 49.3 | -3.4 | nt | 7.8 | 33.3 | 37.5
CCOc1ccc(-c2nc(CSCC(=O)N3CCN(c4cccc(OC)c4)CC3)c(C)o2)cc1 | 11.8 | 1.6 | 66.3 | nt | 3.6 | 21.2 | 78.2* | 52.7
COc1ccc(S(=O)(=O)N2CCN(C(=O)c3ccc(C)o3)CC2)cc1 | -5.1 | 0.9 | -1.8 | -6.0 | -7.7 | -10.5 | nt | nt
CCCCOC(=O)c1[nH]c2c(c1C)C(=O)CC(c1cc(OC)c(OC)c(OC)c1)C2 (configuration not stated) | 18.9 | 1.2 | 89.3* | 0.2 | 6.0 | 36.3 | 84.4* | 60.9
Cc1cc(=S)nc(-c2ccccn2)[nH]1 | -6.9 | 0.9 | 76.1* | 0.0 | nt | -3.9 | -6.2 | -12.4
Cc1[nH]n(-c2ccccc2)c(=O)c1C(C[N+](=O)[O-])c1ccc(Br)cc1 (configuration not stated) | 3.5 | -1.6 | -36.4 | 1.9 | -17.6 | 0.5 | nt | nt
C/C(=N\NC(=S)NCc1ccccc1)c1ccc2ccccc2c1 | -50.0 | 1.9 | 58.2 | 2.3 | -1.4 | -24.2 | -28.4 | -56.5
COC(=O)c1[nH]c2ccc(C)cc2c1NC(=O)CCN1CCN(C2CCCCC2)CC1 | -34.8 | nt | nt | nt | 16.0 | -4.9 | nt | nt
Cc1cc(-c2ccc(C)c(S(=O)(=O)NCCCN3CCN(c4ccccc4F)CC3)c2)on1 | -32.7 | 3.8 | 61.7 | -6.8 | 0.3 | -0.5 | 76.4* | 68.0
CN(Cc1cc([N+](=O)[O-])c2cccnc2c1O)C1CCCCC1 | -17.5 | -1.9 | nt | nt | -15.6 | -23.5 | nt | nt
COc1ccc(-c2cc(C(=O)OCC(=O)Nc3cc(C)on3)c3ccccc3n2)cc1OC | 20.5 | 5.5 | -25.0 | 3.6 | 0.8 | -20.7 | nt | nt
Cc1nn(Cc2ccc(C(=O)NN)cc2)c(C)c1Cl | 12.9 | 0.1 | -3.2 | 0.8 | 2.1 | 2.4 | nt | nt
COc1cccc(N(CC(=O)N2CCCC2)S(C)(=O)=O)c1 | 1.3 | -1.1 | -1.4 | -7.0 | 18.4 | -7.9 | nt | nt
CCOc1ccc(NC(=O)CN(C)C(=O)c2ccc(N3CCOCC3)c([N+](=O)[O-])c2)cc1OCC | -5.5 | 1.2 | 6.5 | -0.3 | -3.7 | 5.7 | nt | nt
COc1ccc(NC(=O)c2sc(=O)n(Cc3cccc(C(F)(F)F)c3)c2C)cc1OC | nt | nt | 55.1 | -0.4 | nt | nt | 73.2* | 39.3
Cc1ccc(S(=O)(=O)Nc2cccc3c2O[C@H](CN(C)C(=O)Nc2cccc4ccccc24)[C@H](C)CN([C@H](C)CO)C3=O)cc1 | -14.6 | nt | -41.6 | -5.8 | -13.0 | -8.0 | nt | nt
O=C(Nc1ccc2c(c1)OCCO2)NC1(C(F)(F)F)Oc2ccccc2O1 | -34.5 | -1.1 | 58.5 | -2.0 | -13.2 | 21.6 | 10.1 | -35.2
C/C(=N\NC1=NCCN1)c1ccc(Cl)cc1 | 1.3 | -0.6 | 3.3 | -4.1 | -2.3 | 23.9 | nt | nt
O=c1ccn(C2CC(O)C(COC(c3ccccc3)(c3ccccc3)c3ccccc3)O2)c(=O)[nH]1 (configuration not stated) | nt | nt | nt | -3.9 | nt | nt | nt | nt
CN(CC(=O)Nc1cccc(F)c1)C(=O)c1ccc(N2CCCC2)c([N+](=O)[O-])c1 | 7.3 | -4.1 | 63.1 | -5.4 | 3.9 | -21.8 | 18.7 | 23.3
SMILES | 697 NFkB inh | NR2E3 ag-1 | NR2E3 ag-2 | GalR3 antag | GASC-1 inh | Jurkat NFkB inh | NR2E3 ag conf | GAL4-VP16 luc
CCc1nnc(NC(=O)CS(=O)(=O)Cc2ccccc2)s1 | 7.7 | 3.4 | 4.8 | -7.8 | ? | 8.2 | nt | nt
CC[C@H](C)[C@@H](CN[C@H](CCCCNC)CNC)NCC1CCCC1 | 9.6 | 2.0 | -20.9 | -2.0 | -9.6 | 8.2 | nt | nt
CCOC(=O)N1CCC(NC(=O)CSCc2nc(-c3ccc(OCC)cc3)oc2C)CC1 | -1.8 | -2.5 | 59.5 | -7.8 | -36.9 | 4.9 | 43.1 | 33.3
CC#CC(=O)NCC1(N(C)Cc2ccccc2)Cc2ccccc2C1 | -51.9 | 1.2 | -31.0 | 1.9 | -2.2 | -16.2 | nt | nt
CC(C)(C)C(=O)NC(=S)NNC(=O)c1ccc(-c2ccccc2)cc1 | -161.1 | 3.0 | 62.4 | nt | -0.9 | -19.4 | 96.4* | 52.3
S=c1[nH]c2ccc(Cc3ccc4[nH]c(=S)[nH]c4c3)cc2[nH]1 | -10.5 | -0.5 | -23.3 | -3.7 | 7.7 | 5.3 | nt | nt
COc1ccccc1OCC(=O)Nc1c2c(nn1-c1ccccc1)CS(=O)(=O)C2 | -11.8 | 3.1 | -9.6 | -6.6 | 3.9 | -14.3 | nt | nt
